M1 antagonist – M1 muscarinic receptor (rat) antagonism | P08482 | CHO-M1 cells, Fluo-4 calcium, ACh EC80 antagonist mode; active compounds read low | B-score at 10 µM | hit rate 3.4% among 64,000 | AID 628;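 active = calcium fluorescence response, raw or row-and-column corrected B-score, differing from the plate sample mean either way at a set confidence level, mostly lower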
HEK293 NFkB inh – inhibitors of the PMA/ionomycin-induced NF-kB reporter in HEK293 cells; HEK-293 NF-kB luciferase reporter, luminescence; inhibition, % at 3 µM; hit rate 0.21% among 62,000; AID 465;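 active = inhibition above the mean of all tested compounds plus 3 SD, cut at about 40% in these data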;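 also: 0% = stimulated DMSO wells and 100% = 10 µM reference inhibitor 5653914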
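Timing: 1 h pretreatment, 16 h stimulation, 37 °C; system: HEK-293 cells with stable firefly luciferase reporter driven by four HIV NF-kB elements; doses: 3 µM once, 0.30% DMSO; measured by: luciferase luminescence; control set: DMSO and 10 µM reference inhibitor; repeats: single test; reagent: PMA plus ionomycin mix as NF-kB-activating stimulus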
DAT uptake mod – human DAT dopamine uptake with cocaine, either direction; Q01959; LLC-PK1 hDAT cells, [14C]-dopamine uptake with cocaine IC80; actives deviate in either direction; B-score at 10 µM; hit rate 1.3% among 110,000; AID 449768;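 active = Z score or B-score, a plate-position-corrected score, falls beyond the plate's 99.7% confidence bounds, in either direction; inactive = both scores lie inside the 99.7% bounds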;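 also: scored against the spread of the other compound wells on the same plate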
BAP1 block – inhibitors of human BAP1 deubiquitinase. Q92560. recombinant BAP1, Ub-AMC hydrolysis fluorescence kinetic; active compounds read low. calls only at 20 µM. hit rate 0.48% among 72,000. AID 436;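 active = activity remaining at or below 50% of control, provided the compound also passes the data quality filters; inactive = the rest, including low values that fail the filters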;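 also: 100% = DMSO wells rate and 0% = substrate alone blank rate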
Target sequence (Q92560 whole entry, looked up): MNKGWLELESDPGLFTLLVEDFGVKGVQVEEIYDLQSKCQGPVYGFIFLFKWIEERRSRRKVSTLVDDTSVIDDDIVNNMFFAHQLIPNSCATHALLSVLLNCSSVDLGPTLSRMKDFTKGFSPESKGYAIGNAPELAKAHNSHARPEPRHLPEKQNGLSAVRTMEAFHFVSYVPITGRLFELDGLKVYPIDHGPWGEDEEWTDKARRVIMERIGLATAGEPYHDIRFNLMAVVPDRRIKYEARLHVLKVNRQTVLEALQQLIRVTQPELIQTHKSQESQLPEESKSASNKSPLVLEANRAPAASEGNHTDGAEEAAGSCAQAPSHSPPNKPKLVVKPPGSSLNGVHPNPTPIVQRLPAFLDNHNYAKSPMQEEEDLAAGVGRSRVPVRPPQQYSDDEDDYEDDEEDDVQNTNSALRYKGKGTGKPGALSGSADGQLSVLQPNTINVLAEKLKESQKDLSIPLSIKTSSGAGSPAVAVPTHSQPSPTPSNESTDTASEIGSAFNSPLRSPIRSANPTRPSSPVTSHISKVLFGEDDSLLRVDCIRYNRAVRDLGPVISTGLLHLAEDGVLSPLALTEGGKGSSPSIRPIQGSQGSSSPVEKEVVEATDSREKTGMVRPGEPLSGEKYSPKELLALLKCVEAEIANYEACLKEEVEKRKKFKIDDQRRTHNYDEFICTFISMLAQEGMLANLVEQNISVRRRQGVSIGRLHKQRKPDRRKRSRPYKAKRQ
D1 allo mod – D1 dopamine receptor (human) allosteric modulation; P21728; HEK293 D1, CRE-luciferase, dopamine EC30 potentiation; actives deviate in either direction; B-score at 10 µM; hit rate 5.9% among 58,000;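 active = luminescence count or its row- and column-corrected plate score outside the 99.7% band of the plate's sample wells, on either side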
M1 ag – activates the M1 muscarinic receptor | B-score at 10 µM | CHO-M1 cells, Fluo-4 calcium fluorescence, agonist mode; active compounds read high | hit rate 3% among 64,000;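 active = fluorescence rise, raw or as B-score row- and column-corrected plate score, outside the 99.7% band of its plate's samples, either direction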
M1 antag conf – M1 muscarinic receptor (rat) antagonism, confirmed; shares compounds with M1 antagonist; CHO-M1 cells, Fluo-4 calcium, ACh EC80 antagonism; active compounds read low; calcium response (max-min fluorescence) at 10 µM; hit rate 43% among 1,700;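 active = calcium response below the same-plate mean of wells given acetylcholine alone at its 80%-effect dose, minus 3 SD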;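 also: raw fluorescence intensity difference in arbitrary instrument units and not normalized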
mGluR4 antag – mGluR4 (human) activity, M1 antagonist secondary assay; shares compounds with M1 antagonist; CHO-mGluR4 calcium flux, Fluo-4 fluorescence, glutamate EC80; active compounds read low; hit rate 0.9% among 1,700; AID 678; fluorescence response (max-min) at 10 µM;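 active = fluorescence response below the plate's average for near-maximal glutamate wells, less 3 SD of those wells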;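 also: raw unnormalized fluorescence span taken in the window right after glutamate addition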
D1 PAM confirm – D1 receptor (human) allosteric modulation, confirmed; shares compounds with D1 allo mod; HEK293 D1 CRE-luciferase, dopamine EC30 potentiation; active compounds read high; luminescence at 10 µM; hit rate 88% among 2,200; AID 642;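 active = luminescence in either of two replicates above the same-plate mean plus 3 SD of the low-dose dopamine control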
D1 ag no DA – D1 (human) signaling in absence of dopamine | shares compounds with D1 allo mod | HEK293 D1 CRE-luciferase, luminescence, no dopamine; active compounds read high | luminescence at 10 µM | hit rate 0.8% among 1,900; in the data active = luminescence above about 3900
Isoprot counter – isoproterenol response counter-screen activity for D1 modulators; shares compounds with D1 allo mod; HEK293 D1 CRE-luciferase, isoproterenol EC30 counter-screen; calls only at 10 µM; hit rate 63% among 2,200; AID 647;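 active = luminescence in either replicate above plate mean of wells with a partly effective reference agonist dose plus 3 SD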;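 also: isoproterenol raises cAMP through native beta-adrenoceptor Gs so signal bypasses D1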
* hit, by the source's call; i = inactive; nt = not tested or not shown; + = active, no number. Hits are enriched below; roughly 7.2% of the tested compounds scored in any of these assays.

SMILES | M1 antagonist | HEK293 NFkB inh | DAT uptake mod | BAP1 block | D1 allo mod | M1 ag | D1 PAM confirm | D1 ag no DA | Isoprot counter | others
O=c1c2ccccc2n(Cc2ccc(Cl)cc2)c(=O)n1Cc1ccco1 | 1.3 | 11 | -0.65 | i | 8.5* | -0.23 | 16764* | 1488 | +
COc1cc(-c2nc(S(=O)(=O)c3ccc(C)cc3)c(N3CCOCC3)o2)cc(OC)c1OC | -13* | 18 | nt | i | 5.4* | 0.43 | 8652* | 1408 | + | M1 antag conf=569;mGluR4 antag=183
O=C(C1CCN(c2nnc(-n3cccc3)s2)CC1)N1CCOCC1 | -0.17 | 8 | -0.41 | i | -0.45 | 0.5 | nt | nt | nt
Cc1c(C(=O)NCc2ccc3c(c2)OCO3)oc2ccc(S(=O)(=O)N3CCCC3)cc12 | 0.51 | 26 | 0.58 | nt | nt | -0.25 | nt | nt | nt
CC(=O)OC1CCC2(C)C(CCC3C2CCC2(C)C3CC(O)C2(O)C(C)=O)C1 (centres undefined) | nt | nt | nt | i | nt | nt | nt | nt | nt
COCC(=O)Nc1nnc(Cc2ccc(OC)c(OC)c2)s1 | -0.1 | 9 | 0.0097 | i | 9.8* | 0.85 | 19508* | 1696 | +
CCc1cc2c(=O)c(Oc3ccccc3)c(C(F)(F)F)oc2c(CN(C)C)c1O | nt | nt | nt | i | nt | nt | nt | nt | nt
Cn1c(=O)c2c(nc(SCCCC#N)n2Cc2c(F)cccc2Cl)n(C)c1=O | -0.41 | 2 | 0.1 | i | 5.8* | -1.1 | 7192* | 1824 | +
Clc1ccc(-n2nnnc2-c2ccccc2)cc1Cl | -2.6* | 7 | 0.067 | i | 13* | 0.35 | 19112* | 1808 | + | M1 antag conf=516;mGluR4 antag=250
COc1cccc(-n2c(SC)nnc2-c2cnccn2)c1 | -3* | 3 | -0.36 | i | 14* | 0.68 | 5740 | 1548 | i | M1 antag conf=622;mGluR4 antag=266
CCn1c(=O)cc(SCC(=O)Nc2ccc3c(c2)OCO3)c2ccccc21 | -0.13 | 12 | 0.41 | i | 5.2* | -0.24 | 9432* | 1616 | i
N#CCNC(=O)c1ccccc1Br | nt | nt | nt | i | nt | nt | nt | nt | nt
O=S1(=O)N=C(N2CCc3ccccc3C2)c2ccccc21 | -2.1* | 11 | -0.58 | i | 2.4* | 0.52 | 6388* | 1564 | i | M1 antag conf=600*;mGluR4 antag=191
C=CCSc1nc2c(c(=O)[nH]1)C(C)(C1CCCCC1)Cc1ccccc1-2 (centres undefined) | nt | nt | nt | i | nt | nt | nt | nt | nt
Cc1sc2ncnc(N(C)Cc3cccs3)c2c1C | nt | nt | 0.34 | nt | nt | nt | nt | nt | nt
CCSc1nc2c(c(=O)n1Cc1ccccc1)SC(C)C2 (centres undefined) | -3.7* | 3 | 0.57 | i | 3.4* | 1.1 | 11532* | 1552 | i | M1 antag conf=373*;mGluR4 antag=245
CC(C1CC1)N(C(=O)c1ccccc1O)c1ccccc1 (centres undefined) | -3.6* | 14 | -0.014 | i | -1.1 | -0.36 | nt | nt | nt | M1 antag conf=548;mGluR4 antag=218
COc1ccc(NC(=O)C23CC4CC(CC(C4)C2)C3)cc1OC | nt | nt | nt | i | nt | nt | nt | nt | nt
Nc1nc(CN2CCN(c3ccccc3)CC2)nc(N2CCCc3ccccc32)n1 | -3.1* | 9 | 0.09 | i | 4* | -0.12 | 8864* | 1484 | i | M1 antag conf=659;mGluR4 antag=252
CS(=O)(=O)N(CC(=O)NCc1ccco1)c1ccccc1Br | nt | nt | nt | i | nt | nt | nt | nt | nt
COc1ccc(CN2CCCC2C(=O)Nc2ccc(OC)c(OC)c2)cc1OC (centres undefined) | 0.79 | -5 | 0.36 | i | -0.01 | -0.053 | nt | nt | nt
CC(=O)OCC(=O)NCc1ccc2c(c1)OCO2 | 0.97 | 8 | -1.3 | nt | 0.36 | -0.041 | nt | nt | nt
CCN1CCc2nc(SCC(=O)Nc3ccc(OC)cc3)c(C#N)cc2C1 | -0.73* | 16 | 0.72 | i | nt | -0.046 | nt | nt | nt | M1 antag conf=511;mGluR4 antag=219
CCC(O)CNc1nc(-n2nc(C)cc2C)nc2sc3c(c12)CCCC3 (centres undefined) | 1 | 13 | nt | i | 0.76 | -0.035 | nt | nt | nt
FC(F)Sc1ccc(N=C2NN=C(c3ccc4c(c3)OCCO4)CS2)cc1 | nt | nt | 0.85 | nt | nt | nt | nt | nt | nt
SMILES | M1 antagonist | HEK293 NFkB inh | DAT uptake mod | BAP1 block | D1 allo mod | M1 ag | D1 PAM confirm | D1 ag no DA | Isoprot counter | others
CCn1c(=O)c2cc(S(=O)(=O)NCc3ccccc3)ccc2n(CC)c1=O | -0.15 | 10 | -0.9 | i | -0.052 | -0.94 | nt | nt | nt
COc1ccc(C(=O)Nc2cccc(NC(=O)c3cccc(Cl)c3)c2)cc1OC | nt | nt | nt | i | nt | nt | nt | nt | nt
Cn1c(=O)c2c(nc(Br)n2Cc2c(F)cccc2Cl)n(C)c1=O | 1.2 | 0 | nt | i | -0.87 | 0.13 | nt | nt | nt
N#CCCN1CCN(Cn2c3ccccc3c3ccccc32)CC1 | 0.55 | 8 | 0.17 | i | 0.24 | 0.065 | nt | nt | nt
Cc1ccc(C(c2nnnn2C2CCCCC2)N(C)C2CCCCC2)cc1 (centres undefined) | nt | nt | -0.0023 | nt | nt | nt | nt | nt | nt
COc1nc(Nc2ccc(OC)c(Cl)c2)nc(OC)n1 | -1.2* | 13 | 0.024 | i | 4.3* | -0.11 | 10816* | 1484 | + | M1 antag conf=603;mGluR4 antag=255
CCOC(=O)Nc1ccc2c(c1)N(C(=O)CCN1CCOCC1)c1ccccc1S2 | -6.5* | 3 | 0.78 | i | 4.8* | -0.56 | 10492* | 1592 | + | M1 antag conf=434*;mGluR4 antag=236
Cc1ccc(C(=O)COc2nc(C)cc(C)c2C#N)cc1 | nt | nt | -0.44 | nt | nt | nt | nt | nt | nt
Cc1cc(C)nc(SCC(=O)N2CCCCC2)n1 | -0.2 | 6 | 0.79 | i | 2.9* | -1.4 | 5424* | 1632 | i
COc1ccccc1NC(=O)c1sc2nc(-c3ccco3)ccc2c1N | 1.6 | 1 | 0.063 | i | 0.28 | 11 | nt | nt | nt
COc1ccc(OC)c(C2C(C(C)=O)=C(O)C(=O)N2CCC(=O)O)c1 (centres undefined) | -0.0039 | 8 | 0.09 | i | 2.7* | 0.43 | 4144 | 1648 | i
CCOC(=O)CC(=O)Nc1ccc(C(=O)OCC)cc1 | 0.38 | 3 | -0.41 | i | 4.5* | 0.22 | 6944 | 1692 | i
CCOC(=O)c1[nH]c(COC(=O)C2CC(=O)N(Cc3ccccc3)C2)c(C(=O)OCC)c1C (centres undefined) | 0.47 | 1 | nt | i | 2.9* | -0.56 | 4948 | 1448 | i
c1cncc(-c2nc(NCc3ccco3)c3ccccc3n2)c1 | -2.7* | -2 | -0.031 | i | 7.3* | 1.4 | 11656* | nt | + | M1 antag conf=498*;mGluR4 antag=228
COC(=O)Nc1ccc2c(c1)N(C(=O)CCN1CCOCC1)c1ccccc1S2 | -5.2* | 21 | 0.3 | i | 4.3* | -0.29 | 8120* | 1920 | i | M1 antag conf=495*;mGluR4 antag=248
CCOC(=O)c1sc(NC(=O)CSc2nncs2)c(C(=O)OCC)c1C | -5* | 9 | -0.6 | nt | 4* | -0.19 | 6908* | 1576 | i | M1 antag conf=555;mGluR4 antag=247
